Screening data from PubChem BioAssay.
KDM4C inh = inhibitors of GASC-1 (KDM4C) histone demethylase, primary screen, biochemical, single concentration HTS; Lysine-specific demethylase 4C (Homo sapiens), Q9H3R0; GST-KDM4C 2-372, H3K9me3 peptide, LANCE TR-FRET; inhibition, % at 12.5 µM; 96,000 tested, 0.15% active; AID 720574, 2013;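 active = mean replicate inhibition above about 25%, with at least 55% of replicates also reaching it, limit read from the data, passing the limit was not always enough; inconclusive = only one of those two conditions met; inactive = neither condition met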
Target sequence (Q9H3R0 2-372 limits assumed): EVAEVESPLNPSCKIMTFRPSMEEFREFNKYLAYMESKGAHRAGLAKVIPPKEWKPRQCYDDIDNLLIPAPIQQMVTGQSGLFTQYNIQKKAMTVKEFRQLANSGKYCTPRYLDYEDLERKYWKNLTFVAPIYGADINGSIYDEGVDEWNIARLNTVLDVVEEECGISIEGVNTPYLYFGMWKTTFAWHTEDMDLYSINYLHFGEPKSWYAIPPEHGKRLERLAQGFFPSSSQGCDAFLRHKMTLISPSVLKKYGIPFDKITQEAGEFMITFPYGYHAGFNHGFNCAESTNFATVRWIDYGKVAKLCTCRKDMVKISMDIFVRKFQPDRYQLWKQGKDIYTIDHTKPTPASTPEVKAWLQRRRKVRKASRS
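material = GST-tagged GASC-1 (JMJD2C) catalytic fragment, aa 2-372 | amount = enzyme final amount 10 nM | medium = HEPES buffer, pH 7.5, plus ascorbate | also added = H3K9me3 peptide substrate, Fe(II), 2-oxoglutarate | dosing = single dose | times = 30 min demethylation and 1 h detection at room temperature | detection = LANCE TR-FRET | read-out basis = Fall in 671/618 emission ratio as inhibition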
T cruzi growth-1 = T. cruzi intracellular proliferation inhibitors, primary screen, cell-based, beta-gal Tulahuen parasites, NIH3T3 host, luminescence; T. cruzi beta-gal in NIH3T3, GalScreen luminescence, 90 h; inhibition, % at 8.34 µM; 77,000 tested, 5.9% active;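 active = mean inhibition above about 93%, with at least 55% of replicates each passing it, limit read from the data, passing the limit was not always enough; inconclusive = only one of those two conditions holds; inactive = neither condition holds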
IDH1 R132H inh = inhibitors of IDH1 R132H reductase, primary screen, biochemical, plate reader, single point; Isocitrate dehydrogenase [NADP] cytoplasmic (Homo sapiens), O75874; diaphorase/resazurin fluorescence, 60 min; inhibition, % at 10 µM; 70,000 tested, 0.18% active; AID 624101, 2012; in the data active = inhibition above about 34%; inconclusive = no clear call, values can overlap the other calls; inactive = below about 11%;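 note: 0% = DMSO and 100% = no enzyme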
T cruzi growth-2 = T. cruzi intracellular proliferation inhibitors, confirmation, cell-based, NIH3T3 host, beta-gal parasite, luminescence, cherry-pick | shares compounds with T cruzi growth-1 | T. cruzi beta-gal in NIH3T3, GalScreen luminescence, 90 h | inhibition, % at 8.35 µM | 5,600 tested, 72% active;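 active = mean replicate inhibition above about 95% and at least 55% of replicates individually reaching it, limit read from the data; inconclusive = only one of the two criteria is met; inactive = neither criterion is met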
T cruzi growth-3 = inhibitors of intracellular T. cruzi replication, confirmation, NIH3T3 host cells, beta-gal parasites, cherry-pick, set 2; shares compounds with T cruzi growth-1; T. cruzi beta-gal in NIH3T3, GalScreen luminescence, 90 h; inhibition, % at 2.09 µM; 5,600 tested, 21% active;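 active = mean inhibition above about 95%, with at least 55% of replicates also reaching it, limit read from the data; inconclusive = meets just one of the two conditions; inactive = meets neither condition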;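 note: plate controls were neutral control median for no effect and positive control median for full effect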
NIH3T3 tox = cytotoxicity in mouse NIH/3T3 fibroblasts, confirmation, cytotoxicity control for T. cruzi proliferation inhibitor project, cell-based, cherry-pick, single point; shares compounds with T cruzi growth-1; NIH/3T3 viability, CellTiter-Glo ATP luminescence, 90 h; cytotoxicity (signal decrease), % at 8.35 µM; 5,600 tested, 14% active;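 active = mean signal decrease across replicates above about 35% based on untreated-well scatter, with enough replicates individually passing, limit read from the data; inconclusive = no rule stated though some were filed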;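 note: 0% = median of neutral control wells and 100% = median of positive control wells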
NIH3T3 tox 2 = NIH/3T3 fibroblast cytotoxicity, confirmation, cytotoxicity control, cell-based, cherry-pick, single point, set 2 | shares compounds with T cruzi growth-1 | NIH/3T3 viability, CellTiter-Glo ATP luminescence, 90 h | 5,600 tested, 56% active | inhibition, % at 24.9 µM | AID 651744, 2012;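 active = mean loss of cell viability signal at or above a set limit, and enough replicates individually reaching it; inconclusive = meets only the mean limit or only the replicate share; inactive = meets neither condition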;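 note: 0% = median of neutral control wells and 100% = median of positive control wells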
* = called active by the depositor. Only a selection was taken, and hits are over-represented in it overall.

`COc1cccc(NC(=O)N(C)C[C@H]2Oc3cc(C#Cc4ccncc4)ccc3S(=O)(=O)N([C@@H](C)CO)C[C@H]2C)c1` gave KDM4C inh -2.3, T cruzi growth-1 77.3 and IDH1 R132H inh -3.8.
COc1ccc(NC(=O)N(C)C[C@H]2OCCCC[C@@H](C)Oc3ccc(NC(=O)c4ccccc4)cc3C(=O)N([C@H](C)CO)C[C@H]2C)cc1 was read as KDM4C inh -0.3 and T cruzi growth-1 74.8.
C[C@@H]1CN([C@@H](C)CO)C(=O)c2cc(NS(=O)(=O)c3cccs3)ccc2O[C@@H](C)CCCCO[C@H]1CN(C)S(=O)(=O)c1ccc(Cl)cc1 was read as KDM4C inh 1.3 and T cruzi growth-1 92.9.
COc1ccc(-c2ccc([C@@H]3[C@@H](C#N)N(C(=O)CN(C)C)[C@@H]3CO)cc2)cc1 was read as KDM4C inh -3.3, T cruzi growth-1 108.5*, IDH1 R132H inh 0.3, T cruzi growth-2 76.6, T cruzi growth-3 3.0, NIH3T3 tox 28.4 and NIH3T3 tox 2 21.6.
CC(C)NC[C@H]1[C@@H](c2ccc(C3=CCCCC3)cc2)[C@@H](CO)N1C(=O)NC(C)C was read as KDM4C inh -1.4, T cruzi growth-1 inconclusive, T cruzi growth-2 101.7*, T cruzi growth-3 56.3, NIH3T3 tox 38.8* and NIH3T3 tox 2 103.7*.
`C[C@@H]1CN([C@H](C)CO)S(=O)(=O)c2ccc(C3=CCCCC3)cc2O[C@@H]1CN(C)C(=O)c1ccc(F)cc1` gave KDM4C inh 3.3, T cruzi growth-1 113.2*, T cruzi growth-2 107.4*, T cruzi growth-3 91.5, NIH3T3 tox 18.1 and NIH3T3 tox 2 100.8*.
`CC(C)c1cn(CC[C@@H]2CC[C@@H](NS(=O)(=O)Cc3ccccc3)[C@@H](CO)O2)nn1` gave KDM4C inh 2.0, T cruzi growth-1 -21.4 and IDH1 R132H inh 0.0.
`CC(C)CC#Cc1ccc2c(c1)O[C@H](CN(C)Cc1ccccc1F)[C@@H](C)CN([C@H](C)CO)S2(=O)=O` gave KDM4C inh -1.5, T cruzi growth-1 67.5 and IDH1 R132H inh -1.2.
Screening C[C@H]1CN([C@@H](C)CO)C(=O)c2cc(C#Cc3cccc(F)c3)cnc2O[C@H]1CN(C)C(=O)c1ccccc1F returned KDM4C inh 12.4, T cruzi growth-1 80.4 and IDH1 R132H inh -0.2.
C[C@H](CO)N1C[C@H](C)[C@@H](CN(C)S(C)(=O)=O)OCc2ccccc2-c2ccccc2C1=O was read as KDM4C inh 1.7, T cruzi growth-1 39.9 and IDH1 R132H inh 2.4.
For CC(=O)N(C)C[C@H]1Oc2cc(-c3ccc(F)cc3)ccc2S(=O)(=O)N([C@@H](C)CO)C[C@H]1C the results were KDM4C inh -0.4, T cruzi growth-1 6.0 and IDH1 R132H inh -2.5.
For Cc1noc(C)c1NC(=O)NCC[C@H]1CC[C@@H](NC(=O)c2ccc(F)cc2)[C@@H](CO)O1 the results were KDM4C inh -1.6, T cruzi growth-1 -29.6 and IDH1 R132H inh -0.2.
`C[C@H]1CCCCO[C@@H](CN(C)C(=O)Nc2ccc(C(F)(F)F)cc2)[C@@H](C)CN([C@@H](C)CO)C(=O)c2cc(NC(=O)c3ccncc3)ccc2O1` gave KDM4C inh -1.7, T cruzi growth-1 108.5*, IDH1 R132H inh 3.0, T cruzi growth-2 108.8*, T cruzi growth-3 67.3, NIH3T3 tox 18.4 and NIH3T3 tox 2 inconclusive.
Screening COc1ccc(C#Cc2cnc3c(c2)C(=O)N([C@H](C)CO)C[C@@H](C)[C@H](CN(C)C(C)=O)O3)cc1 returned KDM4C inh 0.5, T cruzi growth-1 inconclusive, IDH1 R132H inh -2.0, T cruzi growth-2 32.0, T cruzi growth-3 7.7, NIH3T3 tox 13.7 and NIH3T3 tox 2 33.0*.
`CCC(=O)N1CCCCN2[C@H](CO)[C@H](c3ccc(-c4cccc(C#N)c4)cc3)[C@@H]2C1` gave KDM4C inh -0.4 and T cruzi growth-1 92.1.
Screening CCS(=O)(=O)Nc1ccc2c(c1)C(=O)N(C)C[C@H](OC)[C@@H](C)CN(C(=O)CN(C)C)[C@H](C)CO2 returned KDM4C inh -1.2, T cruzi growth-1 -41.7 and IDH1 R132H inh 0.0.
Screening C[C@H]1CCCCO[C@@H](CN(C)C(=O)C2CCCCC2)[C@@H](C)CN([C@@H](C)CO)C(=O)c2cc(NC(=O)Nc3ccc(C(F)(F)F)cc3)ccc2O1 returned KDM4C inh -0.4, T cruzi growth-1 120.4*, IDH1 R132H inh 3.1, T cruzi growth-2 95.7*, T cruzi growth-3 115.2*, NIH3T3 tox -13.0 and NIH3T3 tox 2 7.3.
`O=C(NCC[C@H]1CC[C@H](NS(=O)(=O)c2ccc(Oc3ccccc3)cc2)[C@H](CO)O1)C1CC1` gave KDM4C inh 2.4, T cruzi growth-1 21.8 and IDH1 R132H inh 0.0.
Screening O=C(C[C@H]1CC[C@H](NC(=O)c2cccc(F)c2)[C@@H](CO)O1)NCCN1CCCC1 returned KDM4C inh 1.3, T cruzi growth-1 19.6 and IDH1 R132H inh 0.2.
`COc1ccc(S(=O)(=O)N(C)C[C@H]2OCCCC[C@@H](C)Oc3ccc(NC(=O)Nc4ccc(F)cc4)cc3C(=O)N([C@@H](C)CO)C[C@H]2C)cc1` gave KDM4C inh -0.3 and T cruzi growth-1 104.0.
Screening COc1ccc(NC(=O)Nc2ccc3c(c2)C(=O)N([C@@H](C)CO)C[C@H](C)[C@@H](CN(C)S(=O)(=O)c2c(C)noc2C)OCCCC[C@H](C)O3)cc1 returned KDM4C inh -3.9, T cruzi growth-1 107.2*, IDH1 R132H inh 2.7, T cruzi growth-2 101.7*, T cruzi growth-3 -7.6, NIH3T3 tox -12.3 and NIH3T3 tox 2 -7.2.
Screening OC[C@H]1[C@@H](c2ccc(/C=C/c3ccccc3)cc2)[C@@H]2CN(Cc3cncnc3)CCCCN12 returned T cruzi growth-1 102.3*, T cruzi growth-2 106.5*, T cruzi growth-3 34.3, NIH3T3 tox 20.9 and NIH3T3 tox 2 104.6*.
`COc1cccc(C#Cc2ccc([C@@H]3[C@@H](C#N)N(C(=O)C4CCC4)[C@H]3CO)cc2)c1` gave KDM4C inh -0.6 and T cruzi growth-1 91.0.
Screening COc1c(O)c2c(=O)cc(OC)c3c4c(OC)cc(=O)c5c(O)c(OC)c(C[C@@H](C)OC(=O)c6ccccc6)c(c(c1C[C@@H](C)OC(=O)Oc1ccc(O)cc1)c23)c54 returned IDH1 R132H inh -0.7.
`C[C@H]1CN([C@@H](C)CO)S(=O)(=O)c2ccc(C3=CCCCC3)cc2O[C@H]1CN(C)C(=O)c1ccc(F)cc1` gave KDM4C inh 0.3, T cruzi growth-1 111.5 and IDH1 R132H inh -4.3.
